Source: ChEMBL document CHEMBL1123502, “Synthesis of [[(naphthalenylmethoxy)- and [[(quinolinylmethoxy)phenyl]amino]oxoalkanoic acid esters. A novel series of leukotriene D4 antagonists and 5-lipoxygenase inhibitors” (J Med Chem, 1986)
pIC50: −log10 of the molar value.

Molecular target: T1, Polyunsaturated fatty acid 5-lipoxygenase (Rattus norvegicus) (UniProt P12527)
T1 sequence (whole entry): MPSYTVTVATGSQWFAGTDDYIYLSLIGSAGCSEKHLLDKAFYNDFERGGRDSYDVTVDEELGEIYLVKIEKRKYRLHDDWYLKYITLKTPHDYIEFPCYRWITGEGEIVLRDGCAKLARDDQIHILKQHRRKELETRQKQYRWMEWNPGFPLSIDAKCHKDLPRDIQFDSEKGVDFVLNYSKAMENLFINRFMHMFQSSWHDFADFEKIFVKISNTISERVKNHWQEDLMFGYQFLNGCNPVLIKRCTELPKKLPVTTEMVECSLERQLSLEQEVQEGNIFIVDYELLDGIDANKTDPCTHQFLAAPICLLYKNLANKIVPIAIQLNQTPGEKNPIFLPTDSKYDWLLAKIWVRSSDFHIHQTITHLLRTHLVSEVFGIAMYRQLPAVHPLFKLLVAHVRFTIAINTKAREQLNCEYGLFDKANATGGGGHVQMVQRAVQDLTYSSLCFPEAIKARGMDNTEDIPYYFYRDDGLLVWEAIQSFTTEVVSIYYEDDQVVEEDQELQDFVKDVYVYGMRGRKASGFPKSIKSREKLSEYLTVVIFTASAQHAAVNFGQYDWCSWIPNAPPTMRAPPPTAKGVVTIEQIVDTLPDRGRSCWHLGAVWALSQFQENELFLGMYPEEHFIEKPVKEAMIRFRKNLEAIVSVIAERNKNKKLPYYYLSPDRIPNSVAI
Test: In vitro inhibition of rat polymorphonuclear leukocyte (PMN) 5-Lipoxygenase at 100 uM
Conditions: not given

Row | Structure (SMILES) | inhibition
1 | O=C(O)CCC(=O)Nc1cccc(OCc2ccc3ccccc3n2)c1 | < 50%
2 | COC(=O)CCC(=O)Nc1cccc(OCc2ccc3ccccc3n2)c1C#N | < 50%
3 | O=C(O)CCNC(=O)c1cccc(OCc2ccc3ccccc3c2)c1 | < 50%
4 | O=C(O)CCNC(=O)c1cccc(COc2ccc3ccccc3c2)c1 | < 50%
5 | COC(=O)CCC(=O)Nc1cccc(OCc2ccc3ccc(C)cc3n2)c1 | < 50%
6 | COC(=O)CCC(=O)Nc1cccc(OCc2cccc3cccnc23)c1 | < 50%
7 | N#CCCNC(=O)c1cccc(OCc2ccc3ccccc3c2)c1 | < 50%
8 | COC(=O)CCC(=O)Nc1ccc(OCc2ccc3ccccc3c2)cc1 | < 50%

Molecular target: T2, Polyunsaturated fatty acid 5-lipoxygenase (Rattus norvegicus, UniProt P12527)
T2 sequence (P12527 whole entry): T1 sequence (whole entry)
Test: Inhibition of rat polymorphonuclear leukocyte (PMN) 5-Lipoxygenase in vitro
Conditions: not given
Summary of the method: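 Peritoneal PMNs came from female Wistar rats 24 h after ip 6% glycogen. Cells at 2×10^7/mL in HBSS with Ca2+/Mg2+ and 10 mM L-cysteine were preincubated with drug or vehicle for 10 min at 37 °C. The reaction was stopped with ice-cold water and acidified to pH 3.5, and LO and CO products were ether-extracted. IC50 per metabolite came from nonlinear regression.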

Row | Structure (SMILES) | pIC50
9 | COC(=O)CCNC(=O)c1cccc(OCc2ccc3ccccc3c2)c1 | 4.53
10 | COC(=O)C(=O)Nc1cccc(OCc2ccc3ccccc3n2)c1 | 5.28
11 | COC(=O)C(=O)Nc1cccc(OCc2ccc3ccccc3c2)c1 | 5.16
12 | COC(=O)CC(=O)Nc1cccc(OCc2ccc3ccccc3n2)c1 | 4.61
13 | COC(=O)CCC(=O)Nc1ccccc1OCc1ccc2ccccc2c1 | 4.06
14 | COC(=O)CCNC(=O)c1cccc(COc2ccc3ccccc3c2)c1 | 4.22
15 | O=C(O)CCC(=O)N(O)c1cccc(OCc2ccc3ccccc3c2)c1 | 4.80
16 | COC(=O)CCNC(=O)c1cccc(OCc2ccc3ccccc3n2)c1 | 4.45
17 | COC(=O)CCC(=O)Nc1cccc(OCc2ccc3ccccc3n2)c1C | 4.81
18 | COC(=O)CCC(=O)N(C)c1cccc(OCc2ccc3ccccc3n2)c1 | 4.85
19 | COC(=O)CCC(=O)Nc1cccc(OCc2ccc3ccccc3n2)c1 | 4.55
20 | COC(=O)CC(=O)Nc1cccc(OCc2ccc3ccccc3c2)c1 | 5.02
21 | CCOC(=O)CCC(=O)Nc1cccc(OCc2ccc3ccccc3n2)c1 | 4.90
22 | CCOC(=O)CC(=O)Nc1cccc(OCc2ccc3ccccc3n2)c1 | 4.72
23 | COC(=O)CCC(=O)Nc1ccc(OCc2ccc3ccccc3n2)cc1 | 5.59
24 | COC(=O)CCC(=O)Nc1cccc(Oc2ccc3ccccc3n2)c1 | 4.59
25 | COC(=O)CCC(=O)Nc1cccc(COc2ccc3ccccc3c2)c1 | 5.72
26 | COC(=O)CCCC(=O)Nc1cccc(OCc2ccc3ccccc3c2)c1 | 4.90
27 | COC(=O)CCCC(=O)Nc1cccc(OCc2ccc3ccccc3n2)c1 | 4.98
28 | COC(=O)CCC(=O)Nc1cc(OCc2ccc3ccccc3n2)ccc1C | 5.12

System: Cavia porcellus
Test: Compound was evaluated in vivo for the percent inhibition of Ovalbumin-induced (OA) bronchospasm in guinea pig at dose of 50 mg/kg id
Format: functional
Conditions: route intraduodenal
Summary of the method: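 Male Hartley guinea pigs (350-600 g) were sensitized with ovalbumin (5 mg ip plus 5 mg sc) and used 3-5 weeks later. They were anesthetized with pentobarbital, ventilated, and given indomethacin (10 mg/kg iv, 9 min before challenge) and chlorpheniramine (1.0 mg/kg iv, 1 min later). Drug was given id (or as noted) 10 min before 1% aerosolized ovalbumin; controls received saline. Overflow volume at 1, 3 and 5 min was taken as % of maximal bronchoconstriction and converted to % inhibition.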

Row | Structure (SMILES) | inhibition in vivo at 50 mg/kg
29 | COC(=O)CC(=O)Nc1cccc(OCc2ccc3ccccc3n2)c1 | 57%
30 | O=C(O)CCC(=O)N(O)c1cccc(OCc2ccc3ccccc3c2)c1 | -35%
31 | O=C(O)CCC(=O)Nc1cccc(OCc2ccc3ccccc3n2)c1 | -20%
32 | COC(=O)CCC(=O)N(C)c1cccc(OCc2ccc3ccccc3n2)c1 | 2%
33 | COC(=O)CCC(=O)Nc1cccc(OCc2ccc3ccccc3n2)c1 | 43%
34 | CCOC(=O)CCC(=O)Nc1cccc(OCc2ccc3ccccc3n2)c1 | 6%
35 | CCOC(=O)CC(=O)Nc1cccc(OCc2ccc3ccccc3n2)c1 | 67%
36 | COC(=O)CCC(=O)Nc1cccc(Oc2ccc3ccccc3n2)c1 | -55%

System: not listed separately
Test: In vivo inhibition of LTD4-induced bronchospasm in guinea pig at dose of 50 mg/kg
Conditions: Cavia porcellus

Row | Structure (SMILES) | inhibition
37 | COC(=O)C(=O)Nc1cccc(OCc2ccc3ccccc3n2)c1 | -2%
38 | COC(=O)C(=O)Nc1cccc(OCc2ccc3ccccc3c2)c1 | -1%
39 | COC(=O)CCNC(=O)c1cccc(COc2ccc3ccccc3c2)c1 | -6%
40 | O=C(O)CCC(=O)Nc1cccc(OCc2ccc3ccccc3n2)c1 | 66%
41 | COC(=O)CCC(=O)Nc1cccc(OCc2ccc3ccccc3n2)c1C#N | -6%
42 | COC(=O)CCNC(=O)c1cccc(OCc2ccc3ccccc3n2)c1 | -3%
43 | COC(=O)CCC(=O)N(C)c1cccc(OCc2ccc3ccccc3n2)c1 | 48%
44 | O=C(O)CCNC(=O)c1cccc(OCc2ccc3ccccc3c2)c1 | 10%
45 | COC(=O)CCC(=O)Nc1cccc(OCc2ccc3ccccc3n2)c1 | 86%
46 | CCOC(=O)CCC(=O)Nc1cccc(OCc2ccc3ccccc3n2)c1 | 95%
47 | O=C(O)CCNC(=O)c1cccc(COc2ccc3ccccc3c2)c1 | 2%
48 | COC(=O)CCC(=O)Nc1cccc(OCc2ccc3ccc(C)cc3n2)c1 | -6.1%
49 | COC(=O)CCC(=O)Nc1ccc(OCc2ccc3ccccc3n2)cc1 | -7%
50 | COC(=O)CCC(=O)Nc1cccc(Oc2ccc3ccccc3n2)c1 | 29%
51 | COC(=O)CCCC(=O)Nc1cccc(OCc2ccc3ccccc3c2)c1 | 5%
52 | COC(=O)CCC(=O)Nc1ccc(OCc2ccc3ccccc3c2)cc1 | 12%
53 | COC(=O)CCC(=O)Nc1cc(OCc2ccc3ccccc3n2)ccc1C | 23%

Molecular target: Cyclooxygenase (Rattus norvegicus) (UniProt P35355+Q63921)
Test: In vitro inhibition of rat polymorphonuclear leukocyte (PMN) Prostaglandin G/H synthase at 100 uM
Conditions: not given

Row | Structure (SMILES) | inhibition
54 | CCCCCC(O)c1cccc(OCc2ccc3ccccc3n2)c1 (stereo not given) | < 50%
55 | COC(=O)CCNC(=O)c1cccc(OCc2ccc3ccccc3c2)c1 | < 50%
56 | COC(=O)C(=O)Nc1cccc(OCc2ccc3ccccc3n2)c1 | < 50%
57 | COC(=O)C(=O)Nc1cccc(OCc2ccc3ccccc3c2)c1 | < 50%
58 | COC(=O)CC(=O)Nc1cccc(OCc2ccc3ccccc3n2)c1 | < 50%
59 | COC(=O)CCC(=O)Nc1ccccc1OCc1ccc2ccccc2c1 | < 50%
60 | COC(=O)CCC(=O)Nc1cccc(OCc2ccc3ccccc3n2)c1C#N | < 50%
61 | COC(=O)CCC(=O)Nc1cccc(OCc2ccc3ccccc3n2)c1C | < 50%
62 | COC(=O)CCC(=O)N(C)c1cccc(OCc2ccc3ccccc3n2)c1 | < 50%
63 | COC(=O)CCC(=O)Nc1cccc(OCc2ccc3ccccc3n2)c1 | < 50%
64 | COC(=O)CC(=O)Nc1cccc(OCc2ccc3ccccc3c2)c1 | < 50%
65 | CCOC(=O)CCC(=O)Nc1cccc(OCc2ccc3ccccc3n2)c1 | < 50%
66 | CCOC(=O)CC(=O)Nc1cccc(OCc2ccc3ccccc3n2)c1 | < 50%
67 | COC(=O)CCC(=O)Nc1cccc(OCc2ccc3ccc(C)cc3n2)c1 | < 50%
68 | COC(=O)CCC(=O)Nc1ccc(OCc2ccc3ccccc3n2)cc1 | < 50%
69 | COC(=O)CCC(=O)Nc1cccc(COc2ccc3ccccc3c2)c1 | < 50%
70 | COC(=O)CCC(=O)Nc1cc(OCc2ccc3ccccc3n2)ccc1C | < 50%
